Laboratory results taken from ChEMBL document CHEMBL4396948, “Structure based design of macrocyclic factor XIa inhibitors: Discovery of cyclic P1 linker moieties with improved oral bioavailability” (Bioorg Med Chem Lett, 2019).
pKi: −log10 of the molar value.

Assays:
[1] = Permeability from apical to basolateral side in human Caco2 cells; type: ADME, cell-based; conditions: Caco-2, read-out: permeability
[2] = Half life in rat liver microsomes; type: ADME, Microsome
[3] = Permeability from basolateral to apical side in human Caco2 cells; type: ADME, cell-based; conditions: Caco-2, read-out: permeability
[4] = AUC in rat; type: ADME; conditions: in vivo
Outline: (§1)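 Rat PK after iv and po dosing; both routes given in vehicle 70% PG, 20% water, 10% ethanol; compounds dosed either in cassette or discrete format.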

[5] = Clearance in rat at 0.79 mg/kg, iv or 1.58 mg/kg, po; type: ADME, organism-based; conditions: in vivo; outline: as §1
[6] = Volume of distribution at steady state in rat at 0.79 mg/kg, iv or 1.58 mg/kg, po; type: ADME, organism-based; conditions: in vivo, read-out: Vdss; outline: as §1
[7] = Half life in rat at 0.79 mg/kg, iv or 1.58 mg/kg, po; type: ADME, organism-based; conditions: in vivo; outline: as §1
[8] = Half life in human liver microsomes; type: ADME, Microsome
[9] = Oral bioavailability in rat at 1.58 mg/kg; type: ADME, organism-based; conditions: in vivo; outline: as §1
Coagulation factor IX = Coagulation factor IX (Homo sapiens, UniProt P00740); assay: Inhibition of activated human coagulation factor 9
Chain of Coagulation factor IX (P00740 47-191 limits assumed): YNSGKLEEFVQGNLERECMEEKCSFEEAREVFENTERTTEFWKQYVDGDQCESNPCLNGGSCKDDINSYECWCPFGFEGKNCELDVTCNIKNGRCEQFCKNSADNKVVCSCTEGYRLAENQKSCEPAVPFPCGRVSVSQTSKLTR
Chain of Coagulation factor IX (P00740 227-461 limits assumed): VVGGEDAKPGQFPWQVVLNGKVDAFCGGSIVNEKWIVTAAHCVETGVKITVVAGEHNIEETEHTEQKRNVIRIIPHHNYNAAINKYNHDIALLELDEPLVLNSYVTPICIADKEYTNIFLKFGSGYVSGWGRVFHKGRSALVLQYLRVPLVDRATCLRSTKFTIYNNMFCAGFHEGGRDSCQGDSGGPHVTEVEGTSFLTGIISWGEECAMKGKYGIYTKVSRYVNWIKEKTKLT

[10] = Half life in rat at 0.63 mg/kg, iv or 1.27 mg/kg, po; type: ADME, organism-based; conditions: in vivo
Outline: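 Rat pharmacokinetics with iv and oral dosing; the vehicle for both routes was 70% PG, 20% water and 10% ethanol. Half-life was derived from the plasma profile.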

[11] = target: Tissue-type plasminogen activator (Homo sapiens, UniProt P00750); assay: Inhibition of human TPA
Chain of Tissue-type plasminogen activator (P00750 whole entry): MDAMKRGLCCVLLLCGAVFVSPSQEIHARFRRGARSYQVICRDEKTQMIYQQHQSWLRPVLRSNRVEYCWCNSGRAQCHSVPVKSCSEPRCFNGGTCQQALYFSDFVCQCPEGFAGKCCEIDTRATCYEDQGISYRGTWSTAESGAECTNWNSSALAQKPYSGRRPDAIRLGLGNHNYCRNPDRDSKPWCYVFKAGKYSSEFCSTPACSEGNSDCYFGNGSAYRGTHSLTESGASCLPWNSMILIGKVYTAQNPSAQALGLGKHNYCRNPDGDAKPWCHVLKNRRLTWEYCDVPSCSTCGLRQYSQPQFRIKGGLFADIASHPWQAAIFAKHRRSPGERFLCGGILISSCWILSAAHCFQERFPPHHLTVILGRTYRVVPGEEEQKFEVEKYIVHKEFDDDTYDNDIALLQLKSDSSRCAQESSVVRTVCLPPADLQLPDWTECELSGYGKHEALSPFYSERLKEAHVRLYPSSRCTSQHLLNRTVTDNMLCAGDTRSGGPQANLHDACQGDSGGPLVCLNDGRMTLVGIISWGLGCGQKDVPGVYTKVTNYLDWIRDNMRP

Coagulation factor XII = target: T1, Coagulation factor XII (Homo sapiens, UniProt P00748); assay: Inhibition of activated human coagulation factor 12
T1 sequence (P00748 whole entry): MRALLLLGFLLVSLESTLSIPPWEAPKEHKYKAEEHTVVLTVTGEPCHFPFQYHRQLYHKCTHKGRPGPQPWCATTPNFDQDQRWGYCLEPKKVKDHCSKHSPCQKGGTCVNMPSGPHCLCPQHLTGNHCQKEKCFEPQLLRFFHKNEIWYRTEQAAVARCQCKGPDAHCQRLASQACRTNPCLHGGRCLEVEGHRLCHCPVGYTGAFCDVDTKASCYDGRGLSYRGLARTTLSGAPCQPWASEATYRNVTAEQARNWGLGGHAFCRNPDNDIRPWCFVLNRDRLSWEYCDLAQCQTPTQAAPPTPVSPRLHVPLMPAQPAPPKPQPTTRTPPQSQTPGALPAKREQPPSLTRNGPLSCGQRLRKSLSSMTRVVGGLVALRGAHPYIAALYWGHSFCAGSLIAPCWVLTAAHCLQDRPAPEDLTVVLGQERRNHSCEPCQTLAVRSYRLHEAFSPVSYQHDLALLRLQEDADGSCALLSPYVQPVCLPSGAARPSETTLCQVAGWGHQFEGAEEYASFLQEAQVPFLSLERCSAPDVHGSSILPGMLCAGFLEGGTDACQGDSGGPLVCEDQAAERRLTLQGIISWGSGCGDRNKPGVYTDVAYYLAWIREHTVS

[12] = Clearance in rat at 0.63 mg/kg, iv or 1.27 mg/kg, po; type: ADME, organism-based; conditions: in vivo; outline: as §1
Coagulation factor VII = target: T2, Coagulation factor VII (Homo sapiens, UniProt P08709); assay: Inhibition of activated human coagulation factor 7
T2 sequence (P08709 whole entry): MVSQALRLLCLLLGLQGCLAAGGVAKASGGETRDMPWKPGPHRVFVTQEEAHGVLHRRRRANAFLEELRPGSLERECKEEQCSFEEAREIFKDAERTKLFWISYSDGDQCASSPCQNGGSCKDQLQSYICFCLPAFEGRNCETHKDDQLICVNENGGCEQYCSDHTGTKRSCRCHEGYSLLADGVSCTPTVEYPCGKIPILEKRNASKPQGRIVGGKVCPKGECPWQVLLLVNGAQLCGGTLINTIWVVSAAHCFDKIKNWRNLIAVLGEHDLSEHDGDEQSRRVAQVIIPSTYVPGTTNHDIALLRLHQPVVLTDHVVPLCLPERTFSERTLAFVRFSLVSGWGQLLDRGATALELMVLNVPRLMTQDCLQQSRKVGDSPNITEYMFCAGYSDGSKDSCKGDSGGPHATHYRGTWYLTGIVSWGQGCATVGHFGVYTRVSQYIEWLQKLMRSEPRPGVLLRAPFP

Trypsin = Trypsin (Homo sapiens, UniProt P07477+P07478+P35030); assay: Inhibition of human trypsin; type: protein assay
[13] = target: Urokinase-type plasminogen activator (Homo sapiens, UniProt P00749); assay: Inhibition of human urokinase
Plasminogen = Plasminogen (Homo sapiens, UniProt P00747); assay: Inhibition of human plasmin
Chain of Plasminogen (P00747 97-580 limits assumed): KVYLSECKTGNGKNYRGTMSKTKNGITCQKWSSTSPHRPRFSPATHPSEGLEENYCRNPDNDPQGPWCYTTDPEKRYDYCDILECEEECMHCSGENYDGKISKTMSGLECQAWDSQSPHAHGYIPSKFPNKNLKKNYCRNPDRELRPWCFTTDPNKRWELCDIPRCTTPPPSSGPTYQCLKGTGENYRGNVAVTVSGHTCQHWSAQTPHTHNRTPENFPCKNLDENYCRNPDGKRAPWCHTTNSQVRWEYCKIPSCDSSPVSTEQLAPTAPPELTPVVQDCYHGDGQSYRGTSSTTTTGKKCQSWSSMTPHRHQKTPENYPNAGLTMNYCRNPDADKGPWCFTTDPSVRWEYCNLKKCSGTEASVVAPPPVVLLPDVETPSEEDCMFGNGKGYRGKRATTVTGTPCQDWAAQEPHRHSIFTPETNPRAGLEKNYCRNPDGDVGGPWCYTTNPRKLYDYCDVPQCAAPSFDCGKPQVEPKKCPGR
Chain of Plasminogen (P00747 581-810 limits assumed): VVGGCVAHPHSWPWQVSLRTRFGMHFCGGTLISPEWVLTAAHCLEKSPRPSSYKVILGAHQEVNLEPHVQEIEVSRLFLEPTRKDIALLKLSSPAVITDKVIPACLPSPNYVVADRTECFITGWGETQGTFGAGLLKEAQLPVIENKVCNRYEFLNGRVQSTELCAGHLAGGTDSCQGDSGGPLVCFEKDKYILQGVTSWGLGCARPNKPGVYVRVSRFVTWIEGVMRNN

Prothrombin = Prothrombin (Homo sapiens, UniProt P00734); assay: Inhibition of human thrombin
[14] = target: Vitamin K-dependent protein C (Homo sapiens, UniProt P04070); assay: Inhibition of human activated protein C
Chain of Vitamin K-dependent protein C (P04070 43-197 limits assumed): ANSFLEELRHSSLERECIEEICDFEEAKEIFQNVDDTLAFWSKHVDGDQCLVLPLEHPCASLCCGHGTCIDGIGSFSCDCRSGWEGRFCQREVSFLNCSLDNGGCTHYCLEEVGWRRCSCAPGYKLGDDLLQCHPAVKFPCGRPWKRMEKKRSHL
Chain of Vitamin K-dependent protein C (P04070 212-461 limits assumed): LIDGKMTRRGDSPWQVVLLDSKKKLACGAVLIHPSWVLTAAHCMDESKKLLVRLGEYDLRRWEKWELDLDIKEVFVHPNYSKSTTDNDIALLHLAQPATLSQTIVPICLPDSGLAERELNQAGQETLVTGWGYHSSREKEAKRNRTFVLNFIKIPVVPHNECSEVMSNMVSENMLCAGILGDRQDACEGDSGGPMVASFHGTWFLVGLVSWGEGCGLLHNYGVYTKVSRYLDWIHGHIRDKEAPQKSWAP

Coagulation factor X = Coagulation factor X (Homo sapiens, UniProt P00742); assay: Inhibition of activated human coagulation factor 10
Chain of Coagulation factor X (P00742 41-179 limits assumed): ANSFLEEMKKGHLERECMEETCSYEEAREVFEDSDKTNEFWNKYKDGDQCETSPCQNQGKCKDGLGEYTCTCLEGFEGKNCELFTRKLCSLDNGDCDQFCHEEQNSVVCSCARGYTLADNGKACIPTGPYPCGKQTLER
Chain of Coagulation factor X (P00742 235-488 limits assumed): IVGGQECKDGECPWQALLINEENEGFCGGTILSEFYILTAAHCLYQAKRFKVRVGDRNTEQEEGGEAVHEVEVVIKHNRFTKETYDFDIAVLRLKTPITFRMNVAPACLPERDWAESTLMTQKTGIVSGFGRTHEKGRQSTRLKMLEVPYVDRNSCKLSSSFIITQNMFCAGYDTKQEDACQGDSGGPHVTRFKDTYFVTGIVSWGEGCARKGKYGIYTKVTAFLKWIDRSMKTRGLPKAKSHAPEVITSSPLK

[15] = Oral bioavailability in rat at 1.27 mg/kg; type: ADME, organism-based; conditions: in vivo; outline: as §1
[16] = Volume of distribution at steady state in rat at 0.63 mg/kg, iv or 1.27 mg/kg, po; type: ADME, organism-based; conditions: in vivo, read-out: Vdss; outline: as §1
Coagulation factor XI = Coagulation factor XI (Homo sapiens, UniProt P03951); assay: Inhibition of activated coagulation factor 11 (unknown origin) assessed as inhibitory constant
Chain of Coagulation factor XI (P03951 19-387 limits assumed): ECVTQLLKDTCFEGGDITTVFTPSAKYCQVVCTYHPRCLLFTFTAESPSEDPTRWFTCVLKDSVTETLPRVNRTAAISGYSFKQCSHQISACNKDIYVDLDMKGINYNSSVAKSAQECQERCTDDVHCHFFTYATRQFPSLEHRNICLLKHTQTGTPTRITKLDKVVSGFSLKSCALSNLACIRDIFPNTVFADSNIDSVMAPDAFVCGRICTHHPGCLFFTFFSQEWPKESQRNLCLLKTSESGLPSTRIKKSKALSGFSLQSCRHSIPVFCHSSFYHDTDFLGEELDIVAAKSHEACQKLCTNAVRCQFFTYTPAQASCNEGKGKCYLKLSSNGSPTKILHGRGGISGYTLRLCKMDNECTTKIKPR
Chain of Coagulation factor XI (P03951 388-625 limits assumed): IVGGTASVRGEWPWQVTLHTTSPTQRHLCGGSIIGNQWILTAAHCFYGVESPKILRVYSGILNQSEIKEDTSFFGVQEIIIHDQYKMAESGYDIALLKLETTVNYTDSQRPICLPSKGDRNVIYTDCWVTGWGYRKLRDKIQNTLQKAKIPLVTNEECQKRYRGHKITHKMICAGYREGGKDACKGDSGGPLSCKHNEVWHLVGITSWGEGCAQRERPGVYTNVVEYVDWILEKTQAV

[17] = Clearance in rat at […], iv or 1.04 mg/kg, po; type: ADME, organism-based; conditions: in vivo
[18] = Volume of distribution at steady state in rat at […], iv or 1.04 mg/kg, po; type: ADME, organism-based; conditions: in vivo, read-out: Vdss
[19] = Half life in rat at […], iv or 1.04 mg/kg, po; type: ADME, organism-based; conditions: in vivo
[20] = Oral bioavailability in rat at 1.04 mg/kg; type: ADME, organism-based; conditions: in vivo; outline: as §1
[21] = Oral bioavailability in rat at 1.36 mg/kg; type: ADME, organism-based; conditions: in vivo; outline: as §1
[22] = Volume of distribution at steady state in rat at 0.68 mg/kg, iv or 1.36 mg/kg, po; type: ADME, organism-based; conditions: in vivo, read-out: Vdss; outline: as §1
[23] = Half life in rat at 0.68 mg/kg, iv or 1.36 mg/kg, po; type: ADME, organism-based; conditions: in vivo; outline: as §1
[24] = Clearance in rat at 0.68 mg/kg, iv or 1.36 mg/kg, po; type: ADME, organism-based; conditions: in vivo; outline: as §1

Structure (SMILES): COC(=O)Nc1ccc2c(c1)NC(=O)CC/C=C/C[C@H](NC(=O)/C=C/c1cc(Cl)ccc1-n1cnnn1)c1nc-2c[nH]1
- Papp A→B [1]: < 1.5 ×10⁻⁶ cm/s
- half-life [2]: 39 min
- Papp B→A [3]: 5.8 ×10⁻⁶ cm/s
- AUC [4]: 0.011 µM·h
- clearance [5]: 28 mL/min/kg
- Vd [6]: 0.7 L/kg
- half-life [7]: 42 min
- half-life [8]: 41 min
- bioavailability [9]: 0.8%

Structure (SMILES): COC(=O)Nc1ccc2c(c1)NC(=O)CC/C=C/C[C@H](N1CC[C@H](c3cccc(Cl)c3)CC1=O)c1nc-2c[nH]1
- Papp A→B [1]: 4.6 ×10⁻⁶ cm/s
- pKi (Coagulation factor IX): < 4.57
- half-life [10]: 30 min
- half-life [2]: 5 min
- Papp B→A [3]: 30.9 ×10⁻⁶ cm/s
- pKi [11]: < 5.21
- AUC [4]: 0.031 µM·h
- pKi (Coagulation factor XII): < 5.52
- clearance [12]: 188 mL/min/kg
- pKi (Coagulation factor VII): 5.31
- Ki (Trypsin): > 6.26 µM
- pKi [13]: < 4.82
- pKi (Plasminogen): < 4.82
- pKi (Prothrombin): < 4.88
- pKi [14]: < 5.15
- half-life [8]: 6 min
- pKi (Coagulation factor X): < 5.05
- bioavailability [15]: 15%
- Vd [16]: 4.6 L/kg

Structure (SMILES): COC(=O)Nc1ccc(-c2nc([C@H](Cc3ccccc3)NC(=O)CCc3cccc(Cl)c3)[nH]c2Cl)cc1
- pKi (Coagulation factor XI): 6.06

Structure (SMILES): COC(=O)Nc1ccc(-c2nc([C@H](Cc3ccccc3)N(C)C(=O)/C=C/c3cc(Cl)ccc3-n3cnnn3)[nH]c2Cl)cc1
- pKi (Coagulation factor XI): 6.72

Structure (SMILES): COC(=O)Nc1ccc2c(c1)NC(=O)CC/C=C/C[C@H](N1CCC(c3c(F)ccc(Cl)c3F)NC1=O)c1nc-2c[nH]1 (some centres not stated)
- half-life [2]: 26 min
- half-life [8]: 41 min

Structure (SMILES): COC(=O)Nc1ccc2c(c1)NC(=O)CC/C=C/C[C@H](NC(=O)/C=C/c1cccc(Cl)c1)c1nc-2c[nH]1
- clearance [17]: 44 mL/min/kg
- Vd [18]: 3.2 L/kg
- Papp A→B [1]: < 1.5 ×10⁻⁶ cm/s
- half-life [2]: 45 min
- Papp B→A [3]: 32.4 ×10⁻⁶ cm/s
- AUC [4]: 0.027 µM·h
- half-life [19]: 84 min
- half-life [8]: 32 min
- bioavailability [20]: 2%

Structure (SMILES): COC(=O)Nc1ccc(-c2c[nH]c([C@@H]3[C@@H](c4ccccc4)CCN3C(=O)/C=C/c3cc(Cl)ccc3-n3cnnn3)n2)cc1
- pKi (Coagulation factor XI): 6.43

Structure (SMILES): COC(=O)Nc1ccc2c(c1)NC(=O)CC/C=C/C[C@H](N1CC[C@H](c3c(F)ccc(Cl)c3F)CC1=O)c1nc-2c[nH]1
- half-life [2]: 7 min
- half-life [8]: 9 min

Structure (SMILES): COC(=O)Nc1ccc2c(c1)NC(=O)CC/C=C/C[C@H](N1CCC(c3cccc(Cl)c3)NC1=O)c1nc-2c[nH]1 (some centres not stated)
- half-life [2]: 18 min
- half-life [8]: 35 min

Structure (SMILES): COC(=O)Nc1ccc(-c2cn3c(n2)C(Cc2ccccc2)N(C(=O)/C=C/c2cc(Cl)ccc2-n2cnnn2)CCC3)cc1 (configuration not stated)
- pKi (Coagulation factor XI): < 4.88

Structure (SMILES): COC(=O)Nc1ccc2c(c1)NC(=O)CC/C=C/C[C@H](N1CC[C@H](c3cccc(Cl)c3)OC1=O)c1nc-2c(Cl)[nH]1
- half-life [2]: 14 min
- half-life [8]: 11 min

Structure (SMILES): COC(=O)Nc1ccc2c(c1)NC(=O)CC/C=C/C[C@H](N1CC[C@H](c3c(F)ccc(Cl)c3F)OC1=O)c1nc-2c(Cl)[nH]1
- half-life [2]: 22 min
- half-life [8]: 9 min

Structure (SMILES): COC(=O)Nc1ccc2c(c1)NC(=O)CC/C=C/C[C@H](N1CC[C@H](c3cc(Cl)ccc3F)OC1=O)c1nc-2c(Cl)[nH]1
- half-life [2]: 18 min
- half-life [8]: 5 min

Structure (SMILES): COC(=O)Nc1ccc2c(c1)NC(=O)CC/C=C/C[C@H](N1CC[C@H](c3cccc(Cl)c3)OC1=O)c1nc-2c[nH]1
- bioavailability [21]: 59%
- AUC [4]: 0.523 µM·h
- Vd [22]: 1.3 L/kg
- half-life [23]: 48 min
- clearance [24]: 40 mL/min/kg

Structure (SMILES): COC(=O)Nc1ccc(-c2nc([C@H](Cc3ccccc3)NC(=O)NCc3cccc(Cl)c3)[nH]c2Cl)cc1
- pKi (Coagulation factor XI): 6.37

Structure (SMILES): COC(=O)Nc1ccc(-c2nc([C@H](Cc3ccccc3)N3CCC(c4cccc(Cl)c4)NC3=O)[nH]c2Cl)cc1 (some centres not stated)
- pKi (Coagulation factor XI): 6.76

Structure (SMILES): COC(=O)Nc1ccc2c(c1)NC(=O)CC/C=C/C[C@H](N1CC[C@H](c3cc(Cl)ccc3C(F)(F)F)OC1=O)c1nc-2c(Cl)[nH]1
- half-life [2]: 49 min
- half-life [8]: 18 min

Structure (SMILES): COC(=O)Nc1ccc2c(c1)NC(=O)CC/C=C/C[C@H](N1CC[C@H](c3c(F)ccc(Cl)c3F)OC1=O)c1nc-2c[nH]1
- half-life [2]: 15 min
- half-life [8]: 8 min

Structure (SMILES): COC(=O)Nc1ccc2c(c1)NC(=O)CC/C=C/C[C@H](N1CCN(c3cccc(Cl)c3)CC1=O)c1nc-2c[nH]1
- half-life [8]: 15 min

Structure (SMILES): [2H][C@]1(c2c(F)ccc(Cl)c2F)CCN([C@H]2C/C=C/CCC(=O)Nc3cc(NC(=O)OC)ccc3-c3nc2[nH]c3Cl)C(=O)O1
- half-life [2]: 31 min
- half-life [8]: 16 min
